Data published in article PMC6422681 (Science signaling, 2018).
Structures can show the parent of a compound that is named as a salt.

Key:
CXCR4 [1] = target: T1, CXCR4 (Homo sapiens, UniProt P61073); assay: Flow cytometry of CXCR4 cell surface expression on Jurkat cells; format: cell-based
ERK1/2 = ERK1/2 phosphorylation assay; format: cell-based, human; conditions: Jurkat cells, 30 nM CXCL12, time points up to 30 min
CXCR4 [2] = target: T1, CXCR4; assay: Transwell chemotaxis of Jurkat cells toward CXCL12; format: cell-based; conditions: Jurkat cells treated 1 hour with 80 μM dynasore, 30 nM CXCL12
CXCR4 [3] = target: T1, CXCR4; assay: Flow cytometry of CXCL12-stimulated CXCR4 endocytosis in Jurkat cells; format: cell-based; conditions: 30 nM CXCL12, antagonist 30 min before
Method in brief: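 Jurkat cells (1×10^5), serum-starved 6 hours, got vehicle or antagonist 30 min before 30 nM CXCL12. At set times, washed three times in ice-cold PBS/1% BSA, stained 20 min with PE-anti-CXCR4 (4G10 or 12G5) or isotype controls, and fixed in 4% paraformaldehyde. Surface CXCR4 read by flow cytometry against CXCL12 alone. Means ± SD; three experiments in triplicate.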

CXCR4 [4] = assay: PRESTO-Tango assay of BA2 recruitment to CXCR4; format: cell-based; conditions: HTLA cells, increasing CXCL12 with 1 μM AMD3100 or 10 μM X4-2-6, 1 hour, 37°C
Method in brief: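 HTLA cells were lipofected with Tango plasmids. After one day they were plated on poly-L-lysine-coated wells and allowed to attach 4 h before treatment with CXCL12 plus vehicle or test compound. Read-out was luminescence after adding a 1:5 mix of Bright-Glo with HBSS/20 mM Hepes and incubating at room temperature.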

CXCR4 [5] = target: T1, CXCR4; assay: CXCR4 phosphorylation assay; format: cell-based; conditions: Jurkat cells, 1 μM AMD3100 or 10 μM X4-2-6 for 30 min, then 30 nM CXCL12 for 30 min
Gαi = assay: GTP loading of Gαi; format: cell-based, human; conditions: Jurkat cells
CXCR4 [6] = target: T1, CXCR4; assay: cAMP concentration by ELISA in Jurkat cells; format: cell-based; conditions: 100 μM forskolin, 30 nM CXCL12
Method in brief: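 Jurkat cells (5×10^6), serum-starved 6 hours in RPMI 1640 with penicillin-streptomycin and L-glutamine. Steps: 100 μM forskolin or vehicle 30 min; then vehicle or antagonists 30 min; then 30 nM CXCL12 30 min. cAMP measured in lysates by direct ELISA; relative change calculated. Means ± SD of three independent experiments, six replicates per condition.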

CXCR4 [7] = target: T1, CXCR4; conditions: Jurkat cells, 72 hours, fig. S1

T1 sequence (P61073 whole entry): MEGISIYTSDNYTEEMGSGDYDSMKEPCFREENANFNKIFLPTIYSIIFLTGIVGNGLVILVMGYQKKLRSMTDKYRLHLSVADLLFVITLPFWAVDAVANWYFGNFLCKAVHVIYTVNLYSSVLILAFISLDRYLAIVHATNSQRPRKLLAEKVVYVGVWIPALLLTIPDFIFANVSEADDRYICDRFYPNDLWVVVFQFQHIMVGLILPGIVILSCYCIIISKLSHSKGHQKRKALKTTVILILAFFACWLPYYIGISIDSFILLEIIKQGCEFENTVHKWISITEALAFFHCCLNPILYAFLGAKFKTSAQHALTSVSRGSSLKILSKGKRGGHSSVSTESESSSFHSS

CXCR4 cell surface expression after dynasore (CXCR4 [1]; 80 μM dynasore for 1 hour, antibody clone 4G10)	potency of AMD3100 to inhibit chemotaxis after dynasore treatment (CXCR4 [2])	CXCR4 cell surface expression after prolonged exposure (CXCR4 [1]; 72 hours, compared to vehicle-treated cells)	increase of CXCL12 EC50 for BA2 recruitment (CXCR4 [4])	total CXCR4 protein amount (CXCR4 [7])	Compound	pERK1/2 (Thr202/Tyr204) generation after CXCL12 (ERK1/2)	CXCL12-mediated CXCR4 internalization (endocytosis) (CXCR4 [3])	phosphorylation of Ser324/325 or Ser339 in the C terminus of CXCR4 (CXCR4 [5])	amount of Gαi-GTP in CXCL12-treated cells (Gαi)	cAMP amounts in forskolin and CXCL12 treated cells (CXCR4 [6])
increased CXCR4 cell surface expression					O=C(N/N=C/c1ccc(O)c(O)c1)c1cc2ccccc2cc1O [dynasore]					
					Nn1cnc2scc(-c3ccc(Cc4ccccc4)cc3)c2c1=O [barbadin]	increased the early and late peaks in pERK1/2 abundance				
	reduced potency	increased cell surface CXCR4 expression	more than 3500 fold	increased the total CXCR4 protein amount	c1cc(CN2CCCNCCNCCCNCC2)ccc1CN1CCCNCCNCCCNCC1 [AMD3100, AMD3100 octahydrochloride hydrate]	inhibited both early and late peaks in pERK1/2 generation	inhibited CXCL12-mediated receptor internalization	inhibited this posttranslational modification	reduced the amount of Gαi-GTP	returned cAMP amounts to those observed in cells treated with forskolin alone
